For 40 compounds, fold change (FC), inhibition and Ki results are on record in ChEMBL document CHEMBL1833856, “Discovery and kinetic evaluation of 6-substituted 4-benzylthio-1,3,5-triazin-2(1H)-ones as inhibitors of cathepsin B” (Eur J Med Chem, 2011).

As a reminder, the inhibition is the change of the read-out against control, counted positive when it falls. The Ki is the equilibrium dissociation constant of an inhibitor or competing ligand from its target.

Assay [1] has as its target T1, Cathepsin B (Homo sapiens, UniProt P07858). As to the kind of experiment: Inhibition of human recombinant cathepsin B assessed as factor by which the product formation changes when the inhibitor binds to the enzyme-substrate complex using Z-Arg-Arg-AMC as substrate by fluorescence microplate assay. An outline of the steps:
(§1)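 Recombinant human catB (133 pM) preactivated 5 min at 37 °C in 100 mM phosphate pH 6.0, 0.1% PEG 8000, 5 mM DTT, 1.5 mM EDTA, 5% DMSO. Initial hydrolysis rates taken across Z-Arg-Arg-AMC (60, 180, 360 µM, as added) and inhibitor (0–70 µM, as added). AMC read ex 380/em 460 nm at 37 °C. Duplicates, two independent runs. β fitted for ES-complex binding.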

The target of assay [2] is Procathepsin L (Homo sapiens) (UniProt P07711). The assay can be described thus: Inhibition of human recombinant cathepsin L expressed in Escherichia coli assessed as formation of fluorescent degradation product AMC using Z-Phe-Arg-AMC as substrate at 50 uM by fluorescence microplate assay.
For assay [3], the target named is T2, Pro-cathepsin H (Homo sapiens) (UniProt P09668).
T2 sequence (whole entry): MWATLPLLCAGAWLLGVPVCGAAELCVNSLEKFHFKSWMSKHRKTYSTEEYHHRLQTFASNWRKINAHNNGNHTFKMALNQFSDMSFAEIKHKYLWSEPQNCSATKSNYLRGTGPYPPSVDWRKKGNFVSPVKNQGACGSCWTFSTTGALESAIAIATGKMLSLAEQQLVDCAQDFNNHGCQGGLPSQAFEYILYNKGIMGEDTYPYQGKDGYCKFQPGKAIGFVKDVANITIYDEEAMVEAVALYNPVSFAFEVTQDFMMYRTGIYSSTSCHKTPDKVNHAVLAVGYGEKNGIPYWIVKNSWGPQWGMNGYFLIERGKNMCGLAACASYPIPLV
The assay can be described thus: Inhibition of native cathepsin H isolated from human liver assessed as formation of fluorescent degradation product AMC using Arg-AMC as substrate at 50 uM by fluorescence microplate assay.

The target of assay [4] is T1, Cathepsin B. The assay can be described thus: Inhibition of human recombinant cathepsin B assessed as formation of fluorescent degradation product AMC using Z-Arg-Arg-AMC as substrate at 50 uM by fluorescence microplate assay.
Assay [5] deals with T1, Cathepsin B. As to the kind of experiment: Reversible inhibition of human recombinant cathepsin B assessed as formation of fluorescent degradation product AMC using Z-Arg-Arg-AMC as substrate by Michaelis-Menten method. The gist of the method: as §1
The target of assay [6] is T1, Cathepsin B. As to the kind of experiment: Partial mixed-type inhibition of human recombinant cathepsin B assessed as formation of fluorescent degradation product AMC using Z-Arg-Arg-AMC as substrate by Michaelis-Menten method. An outline of the steps:
as §1

Sequence of Procathepsin L (Homo sapiens) (P07711 114-333 limits assumed): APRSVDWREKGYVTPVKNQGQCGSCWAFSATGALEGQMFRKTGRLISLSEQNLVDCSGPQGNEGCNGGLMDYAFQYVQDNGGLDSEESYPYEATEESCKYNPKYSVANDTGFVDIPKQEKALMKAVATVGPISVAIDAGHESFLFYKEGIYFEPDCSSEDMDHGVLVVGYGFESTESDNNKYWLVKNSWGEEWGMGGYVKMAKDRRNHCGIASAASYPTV

`CCCSc1nc(SCc2ccccc2)nc(=O)[nH]1`: the fold change (FC) in assay [1] was determined as 0. The inhibition is -8.66% in assay [2] and -4.82% in assay [3].
Turning to `COc1nc(N[C@H](CCC(=O)O)C(=O)O)nc(OC)n1`, the inhibition in assay [4] was -5.48%; in assay [3], 0.34%.
On to `N#Cc1ccc(CSc2nc(SCc3ccccc3)nc(=O)[nH]2)cc1`, for which the figures for the Ki in assay [5] and in assay [6] were 24.3 µM and 10.8 µM, respectively. In addition, in assay [1], the fold change (FC) amounted to 0.07. For the same compound, the inhibition in assay [2] came out at 44.9%; in assay [3], 1.55%.
Consider `N#Cc1cccc(CSc2nc(SCc3ccccc3)nc(=O)[nH]2)c1`, for which the Ki in assay [5] is 46.7 µM; in assay [6], 9.1 µM. Further, the fold change (FC) in assay [1] stood at 0.02.
As for `COc1nc(Nc2ccccc2C(=O)O)nc(OC)n1`, the values for the inhibition in assay [4], in assay [2] and in assay [3] were 6.34%, -3.14% and 2.63%, respectively.
As for `O=c1nc(SCc2ccccc2)nc(SCC2CCCCC2)[nH]1`, the Ki is 11.9 µM in assay [5] and 3.3 µM in assay [6]. In assay [1], the fold change (FC) was 0.12. Further, the inhibition amounted to 76.2% in assay [2] and 10.2% in assay [3].
In the case of `O=c1nc(SCc2ccccc2)nc(S)[nH]1`, the results for the inhibition in assay [4], in assay [2] and in assay [3] were 2.5%, 3.79% and 9.63%, respectively.
Consider `O=c1nc(SCc2ccccc2)nc(SCc2ccc(F)cc2)[nH]1`, for which the Ki is 16.6 µM in assay [5] and 13.8 µM in assay [6]. In addition, in assay [1], the fold change (FC) turned out to be 0.33.
On to `O=c1nc(SCc2ccccc2)nc(SCc2cccc(F)c2)[nH]1`, for which the Ki is 10.2 µM in assay [5] and 7.4 µM in assay [6]. Moreover, the fold change (FC) in assay [1] turned out to be 0.22. Besides, the inhibition in assay [2] came out at 7.68%; in assay [3] it was 4.18%.
In the same order, the values of `O=c1nc(SCc2ccccc2)nc(SCc2cccc([N+](=O)[O-])c2)[nH]1` are 11.3 µM, 3.3 µM, 0.15, 81.2% and 3.92%.
Regarding `COc1ccc(CNc2nc(Cl)nc(N(C)CCO)n2)cc1`, the inhibition was determined as 0.92% in assay [4], 9.95% in assay [2] and 7.12% in assay [3].
In the same order, the values of `CC(C)OC(=O)[C@H](C)NC(=O)c1ccc(Nc2nc(Cl)nc(Cl)n2)cc1` are 1.68%, -6.12% and 3.02%.
In the case of `COc1cccc(CSc2nc(SCc3ccccc3)nc(=O)[nH]2)c1`, the Ki amounted to 13 µM in assay [5] and 21.9 µM in assay [6]. For the same compound, the fold change (FC) in assay [1] stood at 0.42.
For the compound `O=c1nc(-c2ccccc2)nc(S)[nH]1`, the inhibition in assay [4] is -3.22%; in assay [2] it was -1.89%; in assay [3], 4.86%.
With `COc1ccc(CNc2nc(Cl)nc(Cl)n2)cc1`, the inhibition in assay [4] came out at 3.99%; in assay [2], 0.48%; in assay [3], 6.37%.
With `OCCc1ccccc1Nc1nc(Cl)nc(N2CCOCC2)n1`, the results for the inhibition in assay [4] and in assay [3] were -4.76% and -8.72%, respectively.
With `Cc1ccc(-c2nc(S)[nH]c(=O)n2)cc1`, the inhibition in assay [4] was determined as 9.02%; in assay [2], 6.37%; in assay [3], 6.58%.
Regarding `O=c1nc(SCc2ccccc2)nc(SCc2ccc([N+](=O)[O-])cc2)[nH]1`, the Ki in assay [5] was determined as 10 µM; in assay [6], 4 µM. In addition, in assay [1], the fold change (FC) turned out to be 0.17.
On to `O=c1nc(-c2cccc([N+](=O)[O-])c2)nc(S)[nH]1`, for which the inhibition in assay [4] was 4.71%; in assay [2], 7.7%; in assay [3] it was 7.97%.
Consider `CCc1ccccc1Nc1nc(Cl)nc(Cl)n1`, for which the results for the inhibition in assay [4], in assay [2] and in assay [3] were -3.44%, -1.59% and -2.26%, respectively.
With `COC(=O)c1ccccc1Oc1nc(OC)nc(OC)n1`, the inhibition in assay [4] is -0.33%; in assay [2], -9.64%; in assay [3], -5.34%.
Regarding `COc1ccccc1CSc1nc(SCc2ccccc2)nc(=O)[nH]1`, the Ki was determined as 15.6 µM in assay [5] and 4.4 µM in assay [6]. Moreover, the fold change (FC) in assay [1] stood at 0.22. Moreover, the results for the inhibition in assay [4], in assay [2] and in assay [3] were 79.6%, 61.3% and 1.06%, respectively.
As to `COc1ccc(CCNc2nc(Cl)nc(Cl)n2)cc1OC`, the values for the inhibition in assay [4], in assay [2] and in assay [3] were -9.7%, -0.33% and -2.17%, respectively.
As for `O=c1nc(SCc2ccccc2)nc(SCc2cccc(Cl)c2)[nH]1`, the Ki in assay [5] worked out at 5.4 µM; in assay [6], 4.5 µM. Besides, the fold change (FC) in assay [1] amounted to 0.28.
Consider `N#Cc1ccc(CSc2nc(SCc3ccccc3)nc(=O)[nH]2)c(F)c1`, for which the figures for the Ki in assay [5] and in assay [6] were 23 µM and 9.7 µM, respectively. Also, the fold change (FC) in assay [1] worked out at 0.07.
In the same order, the values of `N#Cc1ccccc1CSc1nc(SCc2ccccc2)nc(=O)[nH]1` are 40.7 µM, 10.5 µM and 0.04.
As for `COc1nc(OC)nc(Sc2ccccc2C(=O)N[C@@H](C)C(=O)OCc2ccccc2)n1`, the inhibition in assay [4] was 3.18%; in assay [2] it was -4.25%; in assay [3], 1.34%.
With `COc1nc(OC)nc(Sc2ccccc2C(=O)O)n1`, the results for the inhibition in assay [4] and in assay [2] were 2.35% and 15.8%, respectively.
Turning to `Clc1nc(Cl)nc(Nc2ccccc2Br)n1`, the figures for the inhibition in assay [4], in assay [2] and in assay [3] were -1.59%, 0.59% and 4.52%, respectively.
For the compound `O=c1nc(SCc2ccccc2)nc(SCc2ccc(Cl)cc2)[nH]1`, the Ki in assay [5] worked out at 4.4 µM; in assay [6] it was 2.5 µM. Further, the fold change (FC) in assay [1] was found to be 0.25. Also, the inhibition in assay [2] was determined as 85.2%; in assay [3] it was 6.91%.
Take `COc1ccc(CSc2nc(SCc3ccccc3)nc(=O)[nH]2)cc1`: the Ki in assay [5] was 11.1 µM; in assay [6] it was 10.3 µM. Further, the fold change (FC) in assay [1] amounted to 0.2.
Take `C[C@@H](NC(=O)c1ccccc1Nc1nc(Cl)nc(Cl)n1)C(=O)O`: the values for the inhibition in assay [4] and in assay [2] were -1.7% and -5.15%, respectively.
As for `O=C(O)c1ccccc1Sc1nc(Cl)nc(Cl)n1`, the inhibition was 2.3% in assay [4] and -1.7% in assay [3].
As to `CN(CCO)c1nc(Cl)nc(Nc2ccccc2CCO)n1`, the inhibition was -3.56% in assay [4], 11.6% in assay [2] and 0.61% in assay [3].
As for `CC(C)(C)c1ccccc1Nc1nc(Cl)nc(Cl)n1`, the inhibition in assay [4] was -7.27%; in assay [2], 4.36%; in assay [3], -4.16%.
In the case of `O=c1nc(SCc2ccccc2)nc(SCc2ccccc2Cl)[nH]1`, the results for the Ki in assay [5] and in assay [6] were 7.2 µM and 3.6 µM, respectively. Moreover, the fold change (FC) in assay [1] came out at 0.23.
Taken in the same sequence, the figures for `O=c1nc(SCc2ccccc2)nc(SCc2ccccc2F)[nH]1` were 9.5 µM, 9 µM and 0.36.
Take `OCCc1ccccc1Nc1nc(Cl)nc(Cl)n1`: the inhibition in assay [4] is -3.38%.
On to `O=c1nc(SCc2ccccc2)nc(SCc2ccccc2[N+](=O)[O-])[nH]1`, for which the Ki was found to be 11.9 µM in assay [5] and 6 µM in assay [6]. Further, the fold change (FC) in assay [1] worked out at 0.24.
With `COC(=O)c1ccccc1Nc1nc(Cl)nc(Cl)n1`, the values for the inhibition in assay [4], in assay [2] and in assay [3] were -0.92%, 8.76% and -4.23%, respectively.
